Experimental data taken from ChEMBL document CHEMBL1121529, “Synthesis of [82Br]bromperidol and preliminary tissue distribution studies in the rat” (J Med Chem, 1980).

Tests used:
Parameters in all cases: dose 0.2 mg/kg, route intravenous
Rattus norvegicus [1] = assay: Tested for the tissue distribution of Br activity at 60 min in liver following intravenous injection in rat at the dose of 0.2 mg/kg; assay type: ADME, organism-based; settings: in vivo, 1 h
Summary of the method: (§1)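 Male Sprague-Dawley rats (300-320 g, fed ad libitum) anesthetized with sodium pentobarbital 45 mg/kg, then given an iv bolus into the jugular vein of 19-22 µCi (0.2 mg/kg) [82Br]bromperidol in propylene glycol-ethanol-water (40:20:40), pH 4. Rats serially sacrificed by cardiac puncture. Organs counted 100 s at ~12 000 cpm with decay correction. Values are % dose/g, mean and SD of three.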

Rattus norvegicus [2] = assay: Tested for the tissue distribution of Br activity at 15 min in liver following intravenous injection in rat at the dose of 0.2 mg/kg; assay type: ADME, organism-based; settings: in vivo, 0.25 h; summary of the method: as §1
Rattus norvegicus [3] = assay: Tested for the tissue distribution of Br activity at 15 min in lungs following intravenous injection in rat at the dose of 0.2 mg/kg; assay type: ADME, organism-based, Lung; settings: in vivo, 0.25 h; summary of the method: as §1
Rattus norvegicus [4] = assay: Tested for the tissue distribution of Br activity at 15 min in kidney following intravenous injection in rat at the dose of 0.2 mg/kg; assay type: ADME, organism-based; settings: in vivo, 0.25 h; summary of the method: as §1
Rattus norvegicus [5] = assay: Tested for the tissue distribution of Br activity at 45 min in liver following intravenous injection in rat at the dose of 0.2 mg/kg; assay type: ADME, organism-based; settings: in vivo, 0.75 h; summary of the method: as §1
Rattus norvegicus [6] = assay: Tested for the tissue distribution of Br activity at 120 min in blood following intravenous injection in rat at the dose of 0.2 mg/kg; assay type: ADME, organism-based; settings: in vivo, 2 h; summary of the method: as §1
Rattus norvegicus [7] = assay: Tested for the tissue distribution of Br activity at 60 min in brain following intravenous injection in rat at the dose of 0.2 mg/kg; assay type: ADME, organism-based; settings: in vivo, 1 h; summary of the method: as §1
Rattus norvegicus [8] = assay: Tested for the tissue distribution of Br activity at 45 min in lung following intravenous injection in rat at the dose of 0.2 mg/kg; assay type: ADME, organism-based; settings: in vivo, 0.75 h; summary of the method: as §1
Rattus norvegicus [9] = assay: Tested for the tissue distribution of Br activity at 30 min in blood following intravenous injection in rat at the dose of 0.2 mg/kg; assay type: ADME, organism-based; settings: in vivo, 0.5 h; summary of the method: as §1
Rattus norvegicus [10] = assay: Tested for the tissue distribution of Br activity at 45 min in brain following intravenous injection in rat at the dose of 0.2 mg/kg; assay type: ADME, organism-based; settings: in vivo, 0.75 h; summary of the method: as §1
Rattus norvegicus [11] = assay: Tested for the tissue distribution of Br activity at 30 min in liver following intravenous injection in rat at the dose of 0.2 mg/kg; assay type: ADME, organism-based; settings: in vivo, 0.5 h; summary of the method: as §1
Rattus norvegicus [12] = assay: Tested for the tissue distribution of Br activity at 15 min in brain following intravenous injection in rat at the dose of 0.2 mg/kg; assay type: ADME, organism-based; settings: in vivo, 0.25 h; summary of the method: as §1
Rattus norvegicus [13] = assay: Tested for the tissue distribution of Br activity at 60 min in lung following intravenous injection in rat at the dose of 0.2 mg/kg; assay type: ADME, organism-based; settings: in vivo, 1 h; summary of the method: as §1
Rattus norvegicus [14] = assay: Tested for the tissue distribution of Br activity at 120 min in liver following intravenous injection in rat at the dose of 0.2 mg/kg; assay type: ADME, organism-based; settings: in vivo, 2 h; summary of the method: as §1
Rattus norvegicus [15] = assay: Tested for the tissue distribution of Br activity at 30 min in kidney following intravenous injection in rat at the dose of 0.2 mg/kg; assay type: ADME, organism-based; settings: in vivo, 0.5 h; summary of the method: as §1
Rattus norvegicus [16] = assay: Tested for the tissue distribution of Br activity at 30 min in brain following intravenous injection in rat at the dose of 0.2 mg/kg; assay type: ADME, organism-based; settings: in vivo, 0.5 h; summary of the method: as §1
Rattus norvegicus [17] = assay: Tested for the tissue distribution of Br activity at 45 min in blood following intravenous injection in rat at the dose of 0.2 mg/kg; assay type: ADME, organism-based; settings: in vivo, 0.75 h; summary of the method: as §1
Rattus norvegicus [18] = assay: Tested for the tissue distribution of Br activity at 120 min in lung following intravenous injection in rat at the dose of 0.2 mg/kg; assay type: ADME, organism-based; settings: in vivo, 2 h; summary of the method: as §1
Rattus norvegicus [19] = assay: Tested for the tissue distribution of Br activity at 30 min in lung following intravenous injection in rat at the dose of 0.2 mg/kg; assay type: ADME, organism-based; settings: in vivo, 0.5 h; summary of the method: as §1
Rattus norvegicus [20] = assay: Tested for the tissue distribution of Br activity at 60 min in blood following intravenous injection in rat at the dose of 0.2 mg/kg; assay type: ADME, organism-based; settings: in vivo, 1 h; summary of the method: as §1
Rattus norvegicus [21] = assay: Tested for the tissue distribution of Br activity at 15 min in blood following intravenous injection in rat at the dose of 0.2 mg/kg; assay type: ADME, organism-based; settings: in vivo, 0.25 h; summary of the method: as §1
Rattus norvegicus [22] = assay: Tested for the tissue distribution of Br activity at 60 min in kidney following intravenous injection in rat at the dose of 0.2 mg/kg; assay type: ADME, organism-based; settings: in vivo, 1 h; summary of the method: as §1
Rattus norvegicus [23] = assay: Tested for the tissue distribution of Br activity at 120 min in brain following intravenous injection in rat at the dose of 0.2 mg/kg; assay type: ADME, organism-based; settings: in vivo, 2 h; summary of the method: as §1
Rattus norvegicus [24] = assay: Tested for the tissue distribution of Br activity at 45 min in kidney following intravenous injection in rat at the dose of 0.2 mg/kg; assay type: ADME, organism-based; settings: in vivo, 0.75 h; summary of the method: as §1
Rattus norvegicus [25] = assay: Tested for the tissue distribution of Br activity at 120 min in kidney following intravenous injection in rat at the dose of 0.2 mg/kg; assay type: ADME, organism-based; settings: in vivo, 2 h; summary of the method: as §1

Dose/g (Rattus norvegicus [1]): 1.58% | Dose/g (Rattus norvegicus [2]): 1.53% | Dose/g (Rattus norvegicus [3]): 5.07% | Dose/g (Rattus norvegicus [4]): 1.63% | Dose/g (Rattus norvegicus [5]): 1.7% | Dose/g (Rattus norvegicus [6]): 0.12% | Dose/g (Rattus norvegicus [7]): 0.32% | Dose/g (Rattus norvegicus [8]): 2.75% | Dose/g (Rattus norvegicus [9]): 0.14% | Dose/g (Rattus norvegicus [10]): 0.41% | Dose/g (Rattus norvegicus [11]): 1.66% | Dose/g (Rattus norvegicus [12]): 0.58% | Dose/g (Rattus norvegicus [13]): 2.25% | Dose/g (Rattus norvegicus [14]): 1.44% | Dose/g (Rattus norvegicus [15]): 1.2% | Dose/g (Rattus norvegicus [16]): 0.41% | Dose/g (Rattus norvegicus [17]): 0.14% | Dose/g (Rattus norvegicus [18]): 1.23% | Dose/g (Rattus norvegicus [19]): 3.17% | Dose/g (Rattus norvegicus [20]): 0.14% | Dose/g (Rattus norvegicus [21]): 0.15% | Dose/g (Rattus norvegicus [22]): 0.93% | Dose/g (Rattus norvegicus [23]): 0.2% | Dose/g (Rattus norvegicus [24]): 1.03% | Dose/g (Rattus norvegicus [25]): 0.61%
SMILES: O=C(CCCN1CCC(O)(c2ccc(Br)cc2)CC1)c1ccc(F)cc1 [BROMPERIDOL]
